Among the data in ChEMBL document CHEMBL1122887, “Structure-activity studies on the N-terminal region of growth hormone releasing factor” (1985) are Activity values, retold here.

The structures appear in SMILES notation. The source made the active and inactive calls.

Assay [1] deals with Rattus norvegicus. The assay is described as follows: Percent growth hormone releasing activity in anesthetized rat relative to hpGRF (1-29)NH2. In kind it is functional. In outline: (§1)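 In pentobarbital-anesthetized male Charles River rats (6–9/group), two subcutaneous analogue doses and GRF(1-29)NH₂ reference doses were given. Plasma GH was measured by radioimmunoassay in jugular blood taken 15 min post-injection. Relative potency with 95% confidence limits came from a four-point assay design by Pugsley's method. Not active means no activity at the doses tested.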

Assay [2] has as its system Rattus norvegicus. The assay is described as follows: Effect on plasma growth hormone in anesthetized rat at a dose of 25 ug/100 g of body weight. In kind it is functional. An outline of the steps: (§2)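 Male Charles River rats (175–350 g) anesthetized with sodium pentobarbital (6 mg/100 g body wt); 30 min later, 6–9 per group received a single subcutaneous 0.5-mL injection of saline, GRF(1-29)NH₂ reference, or one of two analogue doses. Jugular vein blood was drawn 15 min post-injection, and plasma GH was measured by radioimmunoassay, reported as ng/mL ± SE.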

Assay [3] concerns Rattus norvegicus. The assay is described as follows: Effect on plasma growth hormone in anesthetized rat at a dose of 5 ug/100 g of body weight. In kind it is functional. In outline: as §2
The subject of assay [4] is Rattus norvegicus. Kind of assay: Percent growth hormone releasing activity in anesthetized rat relative to hpGRF (1-29)NH2; Not active. In kind it is functional, organism-based. In outline:
as §1

As to `CC[C@H](C)[C@H](NC(=O)[C@H](C)NC(=O)[C@H](CC(=O)O)NC(=O)[C@@H](C)NC(=O)[C@@H](N)Cc1ccc(O)cc1)C(=O)N[C@@H](Cc1ccccc1)C(=O)N[C@H](C(=O)N[C@@H](CC(N)=O)C(=O)N[C@@H](CO)C(=O)N[C@@H](Cc1ccc(O)cc1)C(=O)N[C@@H](CCCN=C(N)N)C(=O)N[C@@H](CCCCN)C(=O)N[C@H](C(=O)N[C@@H](CC(C)C)C(=O)NCC(=O)N[C@@H](CCC(N)=O)C(=O)N[C@@H](CC(C)C)C(=O)N[C@@H](CO)C(=O)N[C@@H](C)C(=O)N[C@@H](CCCN=C(N)N)C(=O)N[C@@H](CCCCN)C(=O)N[C@@H](CC(C)C)C(=O)N[C@@H](CC(C)C)C(=O)N[C@@H](CCC(N)=O)C(=O)N[C@@H](CC(=O)O)C(=O)N[C@H](C(=O)N[C@@H](CCSC)C(=O)N[C@@H](CO)C(=O)N[C@@H](CCCN=C(N)N)C(N)=O)[C@@H](C)CC)C(C)C)[C@@H](C)O`, the Activity in the assay with Rattus norvegicus [1] worked out at 5146%. Still for that read-out and setting: the same measure for `CC[C@H](C)[C@H](NC(=O)[C@H](C)NC(=O)[C@H](CC(=O)O)NC(=O)[C@H](C)NC(=O)[C@H](Cc1ccc(O)cc1)NC(C)=O)C(=O)N[C@@H](Cc1ccccc1)C(=O)N[C@H](C(=O)N[C@@H](CC(N)=O)C(=O)N[C@@H](CO)C(=O)N[C@@H](Cc1ccc(O)cc1)C(=O)N[C@@H](CCCN=C(N)N)C(=O)N[C@@H](CCCCN)C(=O)N[C@H](C(=O)N[C@@H](CC(C)C)C(=O)NCC(=O)N[C@@H](CCC(N)=O)C(=O)N[C@@H](CC(C)C)C(=O)N[C@@H](CO)C(=O)N[C@@H](C)C(=O)N[C@@H](CCCN=C(N)N)C(=O)N[C@@H](CCCCN)C(=O)N[C@@H](CC(C)C)C(=O)N[C@@H](CC(C)C)C(=O)N[C@@H](CCC(N)=O)C(=O)N[C@@H](CC(=O)O)C(=O)N[C@H](C(=O)N[C@@H](CCSC)C(=O)N[C@@H](CO)C(=O)N[C@@H](CCCN=C(N)N)C(N)=O)[C@@H](C)CC)C(C)C)[C@@H](C)O`: 1224%. On the same count and under the same terms, the same measure for `CC[C@H](C)[C@H](NC(=O)[C@H](C)NC(=O)[C@H](CC(=O)O)NC(=O)[C@@H](C)NC(=O)[C@@H](Cc1ccc(O)cc1)NC(C)=O)C(=O)N[C@@H](Cc1ccccc1)C(=O)N[C@H](C(=O)N[C@@H](CC(N)=O)C(=O)N[C@@H](CO)C(=O)N[C@@H](Cc1ccc(O)cc1)C(=O)N[C@@H](CCCN=C(N)N)C(=O)N[C@@H](CCCCN)C(=O)N[C@H](C(=O)N[C@@H](CC(C)C)C(=O)NCC(=O)N[C@@H](CCC(N)=O)C(=O)N[C@@H](CC(C)C)C(=O)N[C@@H](CO)C(=O)N[C@@H](C)C(=O)N[C@@H](CCCN=C(N)N)C(=O)N[C@@H](CCCCN)C(=O)N[C@@H](CC(C)C)C(=O)N[C@@H](CC(C)C)C(=O)N[C@@H](CCC(N)=O)C(=O)N[C@@H](CC(=O)O)C(=O)N[C@H](C(=O)N[C@@H](CCSC)C(=O)N[C@@H](CO)C(=O)N[C@@H](CCCN=C(N)N)C(N)=O)[C@@H](C)CC)C(C)C)[C@@H](C)O` (stereo in doubt; 1): 993%; for `CC[C@H](C)[C@H](NC(=O)[C@H](C)NC(=O)[C@H](CC(=O)O)NC(=O)[C@@H](C)NC(=O)[C@@H](Cc1ccc(O)cc1)NC(C)=O)C(=O)N[C@@H](Cc1ccccc1)C(=O)N[C@H](C(=O)N[C@@H](CC(N)=O)C(=O)N[C@@H](CO)C(=O)N[C@@H](Cc1ccc(O)cc1)C(=O)N[C@@H](CCCN=C(N)N)C(=O)N[C@@H](CCCCN)C(=O)N[C@H](C(=O)N[C@@H](CC(C)C)C(=O)NCC(=O)N[C@@H](CCC(N)=O)C(=O)N[C@@H](CC(C)C)C(=O)N[C@@H](CO)C(=O)N[C@@H](C)C(=O)N[C@@H](CCCN=C(N)N)C(=O)N[C@@H](CCCCN)C(=O)N[C@@H](CC(C)C)C(=O)N[C@@H](CC(C)C)C(=O)N[C@@H](CCC(N)=O)C(=O)N[C@@H](CC(=O)O)C(=O)N[C@H](C(=O)N[C@@H](CCSC)C(=O)N[C@@H](CO)C(=O)N[C@@H](CCCN=C(N)N)C(N)=O)[C@@H](C)CC)C(C)C)[C@@H](C)O` (stereo in doubt; 3): 670%. With `CC[C@H](C)[C@H](NC(=O)[C@H](C)NC(=O)[C@H](CC(=O)O)NC(=O)[C@@H](C)NC(=O)[C@@H](Cc1ccc(O)cc1)NC(C)=O)C(=O)N[C@@H](Cc1ccccc1)C(=O)N[C@H](C(=O)N[C@@H](CC(N)=O)C(=O)N[C@@H](CO)C(=O)N[C@@H](Cc1ccc(O)cc1)C(=O)N[C@@H](CCCN=C(N)N)C(=O)N[C@@H](CCCCN)C(=O)N[C@H](C(=O)N[C@@H](CC(C)C)C(=O)NCC(=O)N[C@@H](CCC(N)=O)C(=O)N[C@@H](CC(C)C)C(=O)N[C@@H](CO)C(=O)N[C@@H](C)C(=O)N[C@@H](CCCN=C(N)N)C(=O)N[C@@H](CCCCN)C(=O)N[C@@H](CC(C)C)C(=O)N[C@@H](CC(C)C)C(=O)N[C@@H](CCC(N)=O)C(=O)N[C@@H](CC(=O)O)C(=O)N[C@H](C(=O)N[C@@H](CCSC)C(=O)N[C@@H](CO)C(=O)N[C@@H](CCCN=C(N)N)C(N)=O)[C@@H](C)CC)C(C)C)[C@@H](C)O` (stereo in doubt; 4), the Activity was 2234 ng/mL in the assay on Rattus norvegicus [2], 805 ng/mL in the assay on Rattus norvegicus [3] and 110% in the assay on Rattus norvegicus [1].

As to `CC[C@H](C)[C@H](NC(=O)[C@H](C)NC(=O)[C@H](CC(=O)O)NC(=O)[C@@H](C)NC(=O)[C@@H](Cc1ccc(O)cc1)NC(C)=O)C(=O)N[C@@H](Cc1ccccc1)C(=O)N[C@H](C(=O)N[C@@H](CC(N)=O)C(=O)N[C@@H](CO)C(=O)N[C@@H](Cc1ccc(O)cc1)C(=O)N[C@@H](CCCN=C(N)N)C(=O)N[C@@H](CCCCN)C(=O)N[C@H](C(=O)N[C@@H](CC(C)C)C(=O)NCC(=O)N[C@@H](CCC(N)=O)C(=O)N[C@@H](CC(C)C)C(=O)N[C@@H](CO)C(=O)N[C@@H](C)C(=O)N[C@@H](CCCN=C(N)N)C(=O)N[C@@H](CCCCN)C(=O)N[C@@H](CC(C)C)C(=O)N[C@@H](CC(C)C)C(=O)N[C@@H](CCC(N)=O)C(=O)N[C@@H](CC(=O)O)C(=O)N[C@H](C(=O)N[C@@H](CCSC)C(=O)N[C@@H](CO)C(=O)N[C@@H](CCCN=C(N)N)C(N)=O)[C@@H](C)CC)C(C)C)[C@@H](C)O` (stereo in doubt; 6) [listing 1 of 2 here], the figures for the Activity in the assay with Rattus norvegicus [2] and in the assay with Rattus norvegicus [3] were 374 ng/mL and 324 ng/mL, respectively.

As to `CC[C@H](C)[C@H](NC(=O)[C@H](C)NC(=O)[C@H](CC(=O)O)NC(=O)[C@@H](C)NC(=O)[C@@H](Cc1ccc(O)cc1)NC(C)=O)C(=O)N[C@@H](Cc1ccccc1)C(=O)N[C@H](C(=O)N[C@@H](CC(N)=O)C(=O)N[C@@H](CO)C(=O)N[C@@H](Cc1ccc(O)cc1)C(=O)N[C@@H](CCCN=C(N)N)C(=O)N[C@@H](CCCCN)C(=O)N[C@H](C(=O)N[C@@H](CC(C)C)C(=O)NCC(=O)N[C@@H](CCC(N)=O)C(=O)N[C@@H](CC(C)C)C(=O)N[C@@H](CO)C(=O)N[C@@H](C)C(=O)N[C@@H](CCCN=C(N)N)C(=O)N[C@@H](CCCCN)C(=O)N[C@@H](CC(C)C)C(=O)N[C@@H](CC(C)C)C(=O)N[C@@H](CCC(N)=O)C(=O)N[C@@H](CC(=O)O)C(=O)N[C@H](C(=O)N[C@@H](CCSC)C(=O)N[C@@H](CO)C(=O)N[C@@H](CCCN=C(N)N)C(N)=O)[C@@H](C)CC)C(C)C)[C@@H](C)O` (stereo in doubt; 6) [listing 2 of 2 here], the result in the assay on Rattus norvegicus [4] was inactive. `CC[C@H](C)[C@H](NC(=O)[C@H](C)NC(=O)[C@H](CC(=O)O)NC(=O)[C@@H](C)NC(=O)[C@@H](Cc1ccc(O)cc1)NC(C)=O)C(=O)N[C@@H](Cc1ccccc1)C(=O)N[C@H](C(=O)N[C@@H](CC(N)=O)C(=O)N[C@@H](CO)C(=O)N[C@@H](Cc1ccc(O)cc1)C(=O)N[C@@H](CCCN=C(N)N)C(=O)N[C@@H](CCCCN)C(=O)N[C@H](C(=O)N[C@@H](CC(C)C)C(=O)NCC(=O)N[C@@H](CCC(N)=O)C(=O)N[C@@H](CC(C)C)C(=O)N[C@@H](CO)C(=O)N[C@@H](C)C(=O)N[C@@H](CCCN=C(N)N)C(=O)N[C@@H](CCCCN)C(=O)N[C@@H](CC(C)C)C(=O)N[C@@H](CC(C)C)C(=O)N[C@@H](CCC(N)=O)C(=O)N[C@@H](CC(=O)O)C(=O)N[C@H](C(=O)N[C@@H](CCSC)C(=O)N[C@@H](CO)C(=O)N[C@@H](CCCN=C(N)N)C(N)=O)[C@@H](C)CC)C(C)C)[C@@H](C)O` (stereo in doubt; 7) [listing 1 of 2 here]: the results for the Activity in the assay on Rattus norvegicus [2] and in the assay with Rattus norvegicus [3] were 328 ng/mL and 213 ng/mL, respectively. On to `CC[C@H](C)[C@H](NC(=O)[C@H](C)NC(=O)[C@H](CC(=O)O)NC(=O)[C@@H](C)NC(=O)[C@@H](Cc1ccc(O)cc1)NC(C)=O)C(=O)N[C@@H](Cc1ccccc1)C(=O)N[C@H](C(=O)N[C@@H](CC(N)=O)C(=O)N[C@@H](CO)C(=O)N[C@@H](Cc1ccc(O)cc1)C(=O)N[C@@H](CCCN=C(N)N)C(=O)N[C@@H](CCCCN)C(=O)N[C@H](C(=O)N[C@@H](CC(C)C)C(=O)NCC(=O)N[C@@H](CCC(N)=O)C(=O)N[C@@H](CC(C)C)C(=O)N[C@@H](CO)C(=O)N[C@@H](C)C(=O)N[C@@H](CCCN=C(N)N)C(=O)N[C@@H](CCCCN)C(=O)N[C@@H](CC(C)C)C(=O)N[C@@H](CC(C)C)C(=O)N[C@@H](CCC(N)=O)C(=O)N[C@@H](CC(=O)O)C(=O)N[C@H](C(=O)N[C@@H](CCSC)C(=O)N[C@@H](CO)C(=O)N[C@@H](CCCN=C(N)N)C(N)=O)[C@@H](C)CC)C(C)C)[C@@H](C)O` (stereo in doubt; 7) [listing 2 of 2 here], for which the result with Rattus norvegicus [4] was inactive.
